This passage reports inhibition and cytotoxicity (% decrease in viability) results from ChEMBL document CHEMBL1629471, “Synthesis of (S)-(+)-decursin and its analogues as potent inhibitors of melanin formation in B16 murine melanoma cells” (Eur J Med Chem, 2010).

In data set [1] the test system is B16-F10. Nature of the data set: Inhibition of melanin production in mouse B16F10 cells at 100 uM after 2 days. As to conditions: B16-F10, 48 h. Type of data set: functional. The procedure, abridged:
(§1)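 Extracellular melanin release: B16 murine melanoma cells seeded at 1×10^5 per well overnight, then alpha-MSH added with or without compound in phenol red-free DMEM for 2 d. Melanin in the medium quantified by absorbance at 405 nm. Cells were maintained in DMEM with 10% heat-inactivated FBS and 1% penicillin-streptomycin at 37 °C, 5% CO2.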

Data set [2] in a line: Cytotoxicity against mouse B16F10 cells assessed as cell viability after 24 hrs by MTT assay. Type of data set: cell-based, B16-F10. Details: concentration or dose not given beside the values. In outline:
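B16 murine melanoma cells (DMEM, 10% heat-inactivated FBS, 1% penicillin-streptomycin, 5% CO2, 37 °C) exposed to compounds or no compound for 24 h. MTT (5 mg/ml in PBS) added, 3 h at 37 °C, formazan dissolved in DMSO, absorbance read at 570 nm.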
(In general: Formazan colour is commonly taken as a measure of viable cells.)

Data set [3] deals with B16-F10. Put plainly: Inhibition of melanin production in mouse B16F10 cells at 500 uM after 2 days. Type of data set: functional. As to conditions: B16-F10, 48 h. The procedure, abridged: as §1

In the case of `CC(=O)Oc1ccc(/C=C/C(=O)O[C@H]2Cc3cc4ccc(=O)oc4cc3OC2(C)C)cc1OC(C)=O`, the inhibition (usually the change of the read-out against control, counted positive when it falls) at 100 µM with B16-F10 [1] stood at 30.7%. Moreover, the cytotoxicity (% decrease in viability) at 24 h in data set [2] stood at 49.4%.
With `CC1(C)Oc2cc3oc(=O)ccc3cc2C[C@@H]1OC(=O)/C=C/c1cccs1`, the inhibition at 100 µM in the data set with B16-F10 [1] is 71.6%. Besides, the cytotoxicity (% decrease in viability) at 24 h in data set [2] is -15.4%.
For `CC(=O)Oc1cccc(/C=C/C(=O)O[C@H]2Cc3cc4ccc(=O)oc4cc3OC2(C)C)c1`, in that order: 80.7% and 31.4%.
With `C/C=C(\C)C(=O)O[C@H]1Cc2cc3ccc(=O)oc3cc2OC1(C)C` [DECURSINOL TIGLATE], the inhibition at 100 µM with B16-F10 [1] came to 71.5%. Besides, the cytotoxicity (% decrease in viability) at 24 h in data set [2] was 16.4%.
Consider `CCCCC(=O)O[C@H]1Cc2cc3ccc(=O)oc3cc2OC1(C)C`, for which the inhibition at 100 µM in the data set on B16-F10 [1] came out at 76.5%. Also, in data set [2], the cytotoxicity (% decrease in viability) at 24 h was determined as 10.4%.
Consider `COc1ccc(/C=C/C(=O)O[C@H]2Cc3cc4ccc(=O)oc4cc3OC2(C)C)cc1OC`, for which, in the data set with B16-F10 [1], the inhibition at 100 µM was 42.4%. For the same compound, the cytotoxicity (% decrease in viability) at 24 h in data set [2] was -1.4%.
Regarding `CC1(C)Oc2cc3oc(=O)ccc3cc2C[C@@H]1O` [DECURSINOL], the inhibition at 100 µM in the data set on B16-F10 [1] was determined as 12.2%. For the same compound, the cytotoxicity (% decrease in viability) at 24 h in data set [2] was 1.4%.
In the same order, the values of `CC(=O)Oc1cc(/C=C/C(=O)O[C@H]2Cc3cc4ccc(=O)oc4cc3OC2(C)C)cc(OC(C)=O)c1OC(C)=O` are 35.4% and 54.8%.
Consider `OC[C@H]1O[C@@H](Oc2ccc(O)cc2)[C@H](O)[C@@H](O)[C@@H]1O` [ARBUTIN], for which, in the data set with B16-F10 [3], the inhibition at 500 µM was determined as 41%. Further, in data set [2], the cytotoxicity (% decrease in viability) at 24 h is -6.2%.
In the case of `C=C(C)C(=O)O[C@H]1Cc2cc3ccc(=O)oc3cc2OC1(C)C`, the inhibition at 100 µM with B16-F10 [1] worked out at 58.1%. In data set [2], the cytotoxicity (% decrease in viability) at 24 h was 58.4%.
As for `CC(=O)O[C@H]1Cc2cc3ccc(=O)oc3cc2OC1(C)C`, in the data set with B16-F10 [1], the inhibition at 100 µM is -5.7%. Moreover, the cytotoxicity (% decrease in viability) at 24 h in data set [2] is 3.7%.
In the same order, the values of `CC1(C)Oc2cc3oc(=O)ccc3cc2C[C@@H]1OC(=O)/C=C/c1cc(O)c(O)c(O)c1` are 59.2% and 42.9%.
Regarding `CC(=O)Oc1ccc(/C=C/C(=O)O[C@H]2Cc3cc4ccc(=O)oc4cc3OC2(C)C)cc1`, the inhibition at 100 µM with B16-F10 [1] stood at 76.1%. Further, in data set [2], the cytotoxicity (% decrease in viability) at 24 h came out at 58%.
For `C/C=C(/C)C(=O)O[C@H]1Cc2cc3ccc(=O)oc3cc2OC1(C)C` [DECURSINOL ANGELATE], in that order: 74.5% and -2.4%.
For `C=CCC(=O)O[C@H]1Cc2cc3ccc(=O)oc3cc2OC1(C)C`, in that order: -8.1% and 0.6%.
With `COc1ccc(/C=C/C(=O)O[C@H]2Cc3cc4ccc(=O)oc4cc3OC2(C)C)cc1`, the inhibition at 100 µM in the data set on B16-F10 [1] was 40.3%. Besides, in data set [2], the cytotoxicity (% decrease in viability) at 24 h is -3.5%.
As for `CC/C=C/C(=O)O[C@H]1Cc2cc3ccc(=O)oc3cc2OC1(C)C`, the inhibition at 100 µM in the data set with B16-F10 [1] was determined as 79.4%. Further, the cytotoxicity (% decrease in viability) at 24 h in data set [2] came out at 39.5%.
Regarding `COc1ccccc1/C=C/C(=O)O[C@H]1Cc2cc3ccc(=O)oc3cc2OC1(C)C`, in the data set with B16-F10 [1], the inhibition at 100 µM was 63.7%. Also, the cytotoxicity (% decrease in viability) at 24 h in data set [2] is -5.1%.
Regarding `CC1(C)Oc2cc3oc(=O)ccc3cc2C[C@@H]1OC(=O)CCc1ccccc1`, the inhibition at 100 µM in the data set on B16-F10 [1] was determined as 62.8%. In data set [2], the cytotoxicity (% decrease in viability) at 24 h was -0.6%.
In the case of `COc1cccc(/C=C/C(=O)O[C@H]2Cc3cc4ccc(=O)oc4cc3OC2(C)C)c1`, the inhibition at 100 µM in the data set with B16-F10 [1] is 37.9%. Besides, the cytotoxicity (% decrease in viability) at 24 h in data set [2] worked out at 14.5%.
In the same order, the values of `CC(=O)Oc1ccccc1/C=C/C(=O)O[C@H]1Cc2cc3ccc(=O)oc3cc2OC1(C)C` are 65.9% and 63.1%.
As to `COc1cc(/C=C/C(=O)O[C@H]2Cc3cc4ccc(=O)oc4cc3OC2(C)C)cc(OC)c1OC`, in the data set on B16-F10 [1], the inhibition at 100 µM was determined as 18.8%. Moreover, the cytotoxicity (% decrease in viability) at 24 h in data set [2] stood at 4.1%.
For the compound `CC1(C)Oc2cc3oc(=O)ccc3cc2C[C@@H]1OC(=O)/C=C/c1cccc(O)c1`, in the data set on B16-F10 [1], the inhibition at 100 µM came out at 73.8%. Moreover, the cytotoxicity (% decrease in viability) at 24 h in data set [2] was 47.9%.
In the same order, the values of `CC1(C)Oc2cc3oc(=O)ccc3cc2C[C@@H]1OC(=O)/C=C/c1ccccc1` [DIHYDROPYRANOCOUMARIN D2] are 72.1% and 0.8%.
For `CC1(C)Oc2cc3oc(=O)ccc3cc2C[C@@H]1OC(=O)/C=C/c1ccccc1O`, the inhibition at 100 µM with B16-F10 [1] turned out to be 76.8%. Moreover, the cytotoxicity (% decrease in viability) at 24 h in data set [2] came to 74.2%.
Turning to `COc1ccccc1CCC(=O)O[C@H]1Cc2cc3ccc(=O)oc3cc2OC1(C)C`, the inhibition at 100 µM in the data set on B16-F10 [1] was 68.9%. The cytotoxicity (% decrease in viability) at 24 h in data set [2] came out at 6.1%.
As for `CCCCCCCCCC(=O)O[C@H]1Cc2cc3ccc(=O)oc3cc2OC1(C)C`, the inhibition at 100 µM in the data set on B16-F10 [1] worked out at 79.3%. The cytotoxicity (% decrease in viability) at 24 h in data set [2] is 28.2%.
As for `C=CCCC(=O)O[C@H]1Cc2cc3ccc(=O)oc3cc2OC1(C)C`, the inhibition at 100 µM with B16-F10 [1] is 36.4%. In addition, the cytotoxicity (% decrease in viability) at 24 h in data set [2] was -0.4%.
For the compound `CC(C)=CC(=O)O[C@H]1Cc2cc3ccc(=O)oc3cc2OC1(C)C` [DECURSIN], in the data set with B16-F10 [1], the inhibition at 100 µM was found to be 71%. In addition, the cytotoxicity (% decrease in viability) at 24 h in data set [2] is -9.7%.
`CC1(C)Oc2cc3oc(=O)ccc3cc2C[C@@H]1OC/C=C/c1ccccc1` [PROGERININ]: the inhibition at 100 µM in the data set on B16-F10 [1] was determined as 33.8%. In addition, the cytotoxicity (% decrease in viability) at 24 h in data set [2] is -12.5%.
For the compound `CC1(C)Oc2cc3oc(=O)ccc3cc2C[C@@H]1OC(=O)/C=C/c1ccco1`, the inhibition at 100 µM in the data set on B16-F10 [1] was found to be 33%. Further, the cytotoxicity (% decrease in viability) at 24 h in data set [2] is -1.4%.
In the same order, the values of `CC1(C)Oc2cc3oc(=O)ccc3cc2C[C@@H]1OC(=O)/C=C/c1ccc(O)c(O)c1` are 43.5% and 67.6%.
In the same order, the values of `CC1(C)Oc2cc3oc(=O)ccc3cc2C[C@@H]1OC(=O)/C=C/c1ccc(O)cc1` are 66.4% and 65.8%.
`CC1(C)Oc2cc3oc(=O)ccc3cc2C[C@@H]1OC(=O)/C=C/c1cccnc1`: in the data set on B16-F10 [1], the inhibition at 100 µM was 53.5%. Further, the cytotoxicity (% decrease in viability) at 24 h in data set [2] came out at 5%.
